# ChEMBL document CHEMBL3232844, “Synthesis and structure activity relationships of schweinfurthin indoles” (2014)
# Assays:
# Assay type in all cases: functional
# SN12C = experiment: Cytotoxicity against human SN12C cells; conditions: read-out: pTGI (converted)
# In short: (§1)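 Tested in a 60-cell-line human tumor panel screen; the read-out is growth inhibition, reported as GI50 for each cell line.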
# CAKI-1 = experiment: Cytotoxicity against human Caki1 cells; in short: as §1
# KM12 = experiment: Cytotoxicity against human KM12 cells; in short: as §1
# SK-MEL-5 = experiment: Cytotoxicity against human SK-MEL-5 cells; in short: as §1
# U-251 = experiment: Cytotoxicity against human U251 cells
# In short: (§2)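 Cell line run as part of the 60-cell-line screening panel; growth inhibition was reported as a GI50 for each line.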
# MDA-MB-435 = experiment: Cytotoxicity against human MDA-MB-435 cells; in short: as §1
# CCRF-CEM = experiment: Cytotoxicity against human CCRF-CEM cells
# SR = experiment: Cytotoxicity against human SR cells; in short: as §2
# M14 = experiment: Cytotoxicity against human M14 cells; in short: as §1
# RXF 393 = experiment: Cytotoxicity against human RXF393 cells; in short: as §1
# [1] = Cytotoxicity against human OVCAR8 cells; in short: as §1
# TK-10 = experiment: Cytotoxicity against human TK10 cells; in short: as §2
# NCI-H460 = experiment: Cytotoxicity against human NCI-H460 cells; in short: as §1
# MDA-MB-231 = experiment: Cytotoxicity against human MDA-MB-231 cells; in short: as §1
# HOP-62 = experiment: Cytotoxicity against human HOP62 cells; in short: as §1
# SK-OV-3 = experiment: Cytotoxicity against human SKOV3 cells; in short: as §1
# [2] = Cytotoxicity against human UACC257 cells; in short: as §2
# MDA-MB-468 = experiment: Cytotoxicity against human MDA-MB-468 cells; in short: as §1
# SF-295 = experiment: Cytotoxicity against human SF295 cells; in short: as §1
# NCI-H322M = experiment: Cytotoxicity against human NCI-H322M cells; in short: as §1
# SNB-19 = experiment: Cytotoxicity against human SNB19 cells; in short: as §1
# SK-MEL-2 = experiment: Cytotoxicity against human SK-MEL-2 cells; in short: as §1
# [3] = read-out: pLC50 (the source's name) (converted)
smiles,measurement,setting,value
COc1cc(/C=C/c2cc(O)c3c(c2)C[C@@H]2C(C)(C)[C@H](O)CC[C@@]2(C)O3)cc2[nH]cc(CC=C(C)C)c12,TGI,SN12C,45.7 µM
same,GI50,CAKI-1,0.245 µM
same,LC50,CAKI-1,79.4 µM
same,TGI,CAKI-1; read-out: pTGI (converted),17 µM
same,GI50,KM12,2.95 µM
same,CC50,KM12; [3],33.1 µM
same,TGI,KM12; read-out: pTGI (converted),10.2 µM
same,GI50,SK-MEL-5,1.23 µM
same,CC50,SK-MEL-5; [3],7.08 µM
same,TGI,SK-MEL-5; read-out: pTGI (converted),2.14 µM
same,GI50,U-251,0.01 µM
same,CC50,U-251; [3],60.3 µM
same,TGI,U-251; read-out: pTGI (converted),32.4 µM
same,GI50,MDA-MB-435,0.437 µM
same,CC50,MDA-MB-435; [3],95.5 µM
same,TGI,MDA-MB-435; read-out: pTGI (converted),38 µM
same,GI50,CCRF-CEM,0.0871 µM
same,CC50,CCRF-CEM; [3],> 100 µM
same,TGI,CCRF-CEM; read-out: pTGI (converted),14.8 µM
same,GI50,SR,0.155 µM
same,CC50,SR; [3],> 100 µM
same,TGI,SR; read-out: pTGI (converted),32.4 µM
same,GI50,M14,0.537 µM
same,CC50,M14; [3],64.6 µM
same,TGI,M14; read-out: pTGI (converted),32.4 µM
same,GI50,RXF 393,0.01 µM
same,LC50,RXF 393,8.51 µM
same,TGI,RXF 393; read-out: pTGI (converted),0.0339 µM
same,GI50,[1]; OVCAR-8,11.5 µM
same,CC50,"[1]; OVCAR-8, read-out: pLC50 (the source's name) (converted)",79.4 µM
same,TGI,"[1]; OVCAR-8, read-out: pTGI (converted)",47.9 µM
same,GI50,TK-10,8.32 µM
same,LC50,TK-10,69.2 µM
same,TGI,TK-10; read-out: pTGI (converted),40.7 µM
same,GI50,NCI-H460,0.209 µM
same,CC50,NCI-H460; [3],66.1 µM
same,TGI,NCI-H460; read-out: pTGI (converted),26.9 µM
same,GI50,MDA-MB-231,0.891 µM
same,LC50,MDA-MB-231,45.7 µM
same,TGI,MDA-MB-231; read-out: pTGI (converted),9.77 µM
same,GI50,HOP-62,0.0501 µM
same,CC50,HOP-62; [3],40.7 µM
same,TGI,HOP-62; read-out: pTGI (converted),1.7 µM
same,GI50,SK-OV-3,4.68 µM
same,LC50,SK-OV-3,77.6 µM
same,TGI,SK-OV-3; read-out: pTGI (converted),39.8 µM
same,GI50,[2]; UACC-257,14.5 µM
same,CC50,"[2]; UACC-257, read-out: pLC50 (the source's name) (converted)",77.6 µM
same,TGI,"[2]; UACC-257, read-out: pTGI (converted)",49 µM
same,GI50,MDA-MB-468,0.182 µM
same,LC50,MDA-MB-468,67.6 µM
same,TGI,MDA-MB-468; read-out: pTGI (converted),4.79 µM
same,GI50,SF-295; read-out: GI50,< 0.023 µM
same,GI50,SF-295; read-out: pGI50 (converted),0.0234 µM
same,CC50,SF-295; [3],6.46 µM
same,TGI,SF-295; read-out: pTGI (converted),0.115 µM
same,GI50,NCI-H322M,18.2 µM
same,CC50,NCI-H322M; [3],77.6 µM
same,TGI,NCI-H322M; read-out: pTGI (converted),49 µM
same,GI50,SNB-19,0.575 µM
same,CC50,SNB-19; [3],64.6 µM
same,TGI,SNB-19; read-out: pTGI (converted),35.5 µM
same,GI50,SK-MEL-2,0.105 µM
same,CC50,SK-MEL-2; [3],50.1 µM
same,TGI,SK-MEL-2; read-out: pTGI (converted),5.25 µM
